According to ChEMBL document CHEMBL4028886 (J Med Chem, 2017):
Calls of active or inactive are those of the source. No cut-off for these calls is given here.

Tests used:
Assay type in all cases: cell-based
[1] = molecular target: Sodium-dependent serotonin transporter (Homo sapiens, UniProt P31645); test: Inhibition of re-uptake of [3H]-5-HT at human SERT expressed in HEK293 cells preincubated for 5 mins followed by [3H]-dopamine addition measured after 1 min by liquid scintillation counting
[2] = molecular target: T1, Sodium-dependent dopamine transporter (Homo sapiens, UniProt Q01959); test: Displacement of [3H]WIN 35,428 from human DAT expressed in HEK293 cells at 2 and 4 uM after 30 mins in presence of increasing concentration of cocaine by liquid scintillation counting
T1 sequence (Q01959 whole entry): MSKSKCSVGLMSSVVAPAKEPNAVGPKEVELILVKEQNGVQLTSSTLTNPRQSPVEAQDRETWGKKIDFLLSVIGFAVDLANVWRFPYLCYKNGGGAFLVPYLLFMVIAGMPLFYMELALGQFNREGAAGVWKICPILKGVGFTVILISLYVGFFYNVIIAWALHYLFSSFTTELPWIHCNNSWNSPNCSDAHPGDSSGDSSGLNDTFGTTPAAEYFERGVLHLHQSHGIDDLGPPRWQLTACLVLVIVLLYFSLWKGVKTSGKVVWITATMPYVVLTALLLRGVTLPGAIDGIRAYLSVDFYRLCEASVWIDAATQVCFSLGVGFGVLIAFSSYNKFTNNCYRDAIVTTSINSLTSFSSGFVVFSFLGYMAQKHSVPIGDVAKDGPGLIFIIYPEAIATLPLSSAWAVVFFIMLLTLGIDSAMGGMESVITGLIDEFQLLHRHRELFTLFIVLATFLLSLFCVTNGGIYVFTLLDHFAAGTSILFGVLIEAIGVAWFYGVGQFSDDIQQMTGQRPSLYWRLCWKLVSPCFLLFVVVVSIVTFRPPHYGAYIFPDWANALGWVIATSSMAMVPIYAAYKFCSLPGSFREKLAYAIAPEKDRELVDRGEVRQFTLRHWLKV
Outline: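 Intact HEK-DAT cells on PDL-coated plates, in binding buffer (HEPES, NaCl, KCl, CaCl2, MgCl2, 10 μM ZnCl2, glucose, pH 7,3). Incubated with ~10 nM [3H]WIN 35,428, fixed concentrations of test compound and cocaine 0.001–1 μM, 30 min at 25 °C. Nonspecific binding defined with 30 μM mazindol. Cells lysed in 1% SDS and counted by scintillation. Reciprocal of bound (fmol) plotted against cocaine concentration as Dixon plot. Three experiments in triplicate, mean ± SD.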

[3] = molecular target: T1, Sodium-dependent dopamine transporter; test: Inhibition of re-uptake of [3H]-dopamine at human DAT expressed in HEK293 cells preincubated for 5 mins followed by [3H]-dopamine addition measured after 1 min by liquid scintillation counting
Outline: (§1)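 HEK293 cells stably expressing human DAT or NET, seeded on PDL-coated plates 24 h before. Preincubated 5 min in Krebs–HEPES buffer pH 7.3 with compound at 0.001 μM to 1 mM (DMSO stock diluted in buffer). Substrate then added: 0.2 μM [3H]dopamine for DAT, 1 min; 0.05 μM [3H]MPP+ for NET, 3 min. Room temperature. Uptake stopped with ice-cold buffer. Cells lysed in 1% SDS and counted by scintillation. Unspecific uptake defined with 10 μM mazindol. IC50 by nonlinear regression.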

[4] = molecular target: Sodium-dependent noradrenaline transporter (Homo sapiens, UniProt P23975); test: Inhibition of re-uptake of [3H]MPP+ at human NET expressed in HEK293 cells preincubated for 5 mins followed by […] addition measured after 3 min by liquid scintillation counting; outline: as §1
Chain of Sodium-dependent noradrenaline transporter (P23975 whole entry): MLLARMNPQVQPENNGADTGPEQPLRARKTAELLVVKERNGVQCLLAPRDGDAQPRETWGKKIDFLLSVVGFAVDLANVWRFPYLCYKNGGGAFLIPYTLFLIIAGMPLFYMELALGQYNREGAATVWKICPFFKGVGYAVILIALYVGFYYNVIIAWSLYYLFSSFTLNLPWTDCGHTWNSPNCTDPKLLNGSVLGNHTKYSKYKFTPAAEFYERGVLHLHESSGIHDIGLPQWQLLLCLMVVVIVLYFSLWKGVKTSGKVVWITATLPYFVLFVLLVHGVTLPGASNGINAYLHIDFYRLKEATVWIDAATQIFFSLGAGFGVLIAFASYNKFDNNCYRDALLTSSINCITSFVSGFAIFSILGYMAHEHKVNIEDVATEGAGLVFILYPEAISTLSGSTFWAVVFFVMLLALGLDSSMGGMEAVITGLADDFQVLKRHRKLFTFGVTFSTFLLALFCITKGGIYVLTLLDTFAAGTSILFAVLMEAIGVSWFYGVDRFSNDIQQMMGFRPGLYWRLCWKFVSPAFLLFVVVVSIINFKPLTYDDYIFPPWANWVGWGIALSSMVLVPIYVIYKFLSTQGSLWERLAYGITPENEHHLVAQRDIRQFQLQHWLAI

Chain of Sodium-dependent serotonin transporter (P31645 whole entry): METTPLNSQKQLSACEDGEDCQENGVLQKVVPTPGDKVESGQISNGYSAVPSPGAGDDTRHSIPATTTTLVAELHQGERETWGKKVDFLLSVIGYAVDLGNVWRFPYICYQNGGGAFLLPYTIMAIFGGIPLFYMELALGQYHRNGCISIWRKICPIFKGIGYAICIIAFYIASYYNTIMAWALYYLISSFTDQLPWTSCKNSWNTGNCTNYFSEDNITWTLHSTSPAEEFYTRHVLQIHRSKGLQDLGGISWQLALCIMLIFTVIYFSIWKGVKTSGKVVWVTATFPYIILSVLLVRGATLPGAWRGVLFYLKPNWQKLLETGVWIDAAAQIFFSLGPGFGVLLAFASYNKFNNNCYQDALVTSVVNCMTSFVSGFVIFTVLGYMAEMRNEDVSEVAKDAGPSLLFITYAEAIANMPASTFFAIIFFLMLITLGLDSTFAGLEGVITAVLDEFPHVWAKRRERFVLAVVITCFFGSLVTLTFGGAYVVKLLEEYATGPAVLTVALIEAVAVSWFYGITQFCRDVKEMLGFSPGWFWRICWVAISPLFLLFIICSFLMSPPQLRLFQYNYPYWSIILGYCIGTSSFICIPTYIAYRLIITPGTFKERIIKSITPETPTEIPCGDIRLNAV

| SMILES | IC50 ([1]; hek293) | inhibition [2] | IC50 ([3]; read-out: IC50) [µM] | IC50 ([4]; hek293) | IC50 ([1]; read-out: IC50) [µM] | IC50 ([4]; read-out: IC50) [µM] | IC50 ([3]; hek293) |
| --- | --- | --- | --- | --- | --- | --- | --- |
| Cc1nc(O)cc(C[S+]([O-])C(c2ccccc2)c2ccccc2)n1 (stereo unspecified) | Not Active | Active | 3.1 | Not Active | – | – | – |
| Cc1noc(C[S+]([O-])C(c2ccccc2)c2ccccc2)n1 (stereo unspecified) | Not Active | – | 56.7 | Not Active | – | – | – |
| [O-][S+](Cc1cc(C2CC2)on1)C(c1ccccc1)c1ccccc1 (stereo unspecified) | Not Active | – | 38.6 | Not Active | – | – | – |
| [O-][S+](Cc1ccc(Cl)s1)C(c1ccccc1)c1ccccc1 (stereo unspecified) | – | – | 12.8 | – | 57.2 | 68.4 | – |
| [O-][S+](Cc1ccsc1)C(c1ccccc1)c1ccccc1 (stereo unspecified) | Not Active | – | 3 | – | – | 57.6 | – |
| [O-][S+](Cc1ccsc1Br)C(c1ccccc1)c1ccccc1 (stereo unspecified) | – | – | 29.3 | – | 59.6 | 144 | – |
| [O-][S+](Cc1ccncc1)C(c1ccccc1)c1ccccc1 (stereo unspecified) | Not Active | – | 63.5 | Not Active | – | – | – |
| [O-][S+](Cc1sccc1Cl)C(c1ccccc1)c1ccccc1 (stereo unspecified) | Not Active | – | 4.9 | – | – | 188 | – |
| Cc1scc(C[S+]([O-])C(c2ccccc2)c2ccccc2)c1C (stereo unspecified) | Not Active | – | 284 | Not Active | – | – | – |
| [O-][S+](Cc1cccs1)C(c1ccccc1)c1ccc(Br)cc1 (stereo in doubt; 11h) | – | – | 2.4 | – | – | – | – |
| [O-][S+](Cc1nc(O)cc(C(F)(F)F)n1)C(c1ccccc1)c1ccccc1 (stereo unspecified) | Not Active | – | 40.4 | Not Active | – | – | – |
| COc1cc(C)nc(C[S+]([O-])C(c2ccccc2)c2ccccc2)n1 (stereo unspecified) | Not Active | – | 90.5 | – | – | 228 | – |
| Cc1nnc(C[S+]([O-])C(c2ccccc2)c2ccccc2)s1 (stereo unspecified) | Not Active | – | – | Not Active | – | – | Not Active |
| [O-][S+](Cc1cccs1)C(c1ccc(F)cc1)c1ccc(F)cc1 (stereo unspecified) | – | – | 4 | – | 120 | 113 | – |
| [O-][S+](Cc1cccs1)C(c1ccccc1)c1ccc(Br)cc1 (stereo in doubt; 11c) | Not Active | – | 4.2 | Not Active | – | – | – |
| COc1ccnc(C[S+]([O-])C(c2ccccc2)c2ccccc2)c1OC (stereo unspecified) | Not Active | – | – | Not Active | – | – | Not Active |

| SMILES | IC50 ([1]; hek293) | inhibition [2] | IC50 ([3]; read-out: IC50) [µM] | IC50 ([4]; hek293) | IC50 ([1]; read-out: IC50) [µM] | IC50 ([4]; read-out: IC50) [µM] | IC50 ([3]; hek293) |
| --- | --- | --- | --- | --- | --- | --- | --- |
| [O-][S+](Cc1cccs1)C(c1ccccc1)c1ccc(Br)cc1 (stereo in doubt; 11g) | – | – | 3.7 | – | – | – | – |
| [O-][S+](Cc1cc(Br)cs1)C(c1ccccc1)c1ccccc1 (stereo unspecified) | – | – | 13.7 | Not Active | 70.9 | – | – |
| Cc1cnc(C[S+]([O-])C(c2ccccc2)c2ccccc2)nc1 (stereo unspecified) | Not Active | – | 156 | Not Active | – | – | – |
| Cc1ccc(C(c2ccc(C)cc2)[S+]([O-])Cc2cccs2)cc1 (stereo unspecified) | Not Active | – | 5.8 | Not Active | – | – | – |
| O=c1[nH]nc(C[S+]([O-])C(c2ccccc2)c2ccccc2)s1 (stereo unspecified) | Not Active | – | 38.1 | – | – | 85.7 | – |
| Cc1cc(C[S+]([O-])C(c2ccccc2)c2ccccc2)nc(C)n1 (stereo unspecified) | Not Active | – | 82.6 | – | – | 768 | – |
| CC(C)c1nnsc1C[S+]([O-])C(c1ccccc1)c1ccccc1 (stereo unspecified) | Not Active | – | 69.1 | – | – | 30 | – |
| COC1NN=C(C[S+]([O-])C(c2ccccc2)c2ccccc2)S1 (stereo unspecified) | Not Active | – | 108 | – | – | 146 | – |
| [O-][S@@+](Cc1cccs1)[C@@H](c1ccccc1)c1ccc(Br)cc1 | Not Active | – | 4.1 | Not Active | – | – | – |
| [O-][S+](Cc1cccs1)C(c1ccc(Cl)cc1)c1ccc(Cl)cc1 (stereo unspecified) | Not Active | – | 7.2 | Not Active | – | – | – |
| [O-][S@+](Cc1cccs1)[C@H](c1ccccc1)c1ccc(Br)cc1 | Not Active | – | 1.5 | Not Active | – | – | – |
| [O-][S+](Cc1csc(Br)c1)C(c1ccccc1)c1ccccc1 (stereo unspecified) | – | – | 16.6 | – | 44.7 | 67.2 | – |
| Cc1cc(O)nc(C[S+]([O-])C(c2ccccc2)c2ccccc2)n1 (stereo unspecified) | Not Active | – | 109 | Not Active | – | – | – |
| [O-][S+](Cc1nc(C(F)(F)F)no1)C(c1ccccc1)c1ccccc1 (stereo unspecified) | – | – | 43.7 | – | 209 | 71 | – |
| NC(=O)C[S+]([O-])C(c1ccccc1)c1ccccc1 (stereo unspecified) [MODAFINIL] | – | – | – | – | – | 284 | – |
| Cc1ccc(C(c2ccccc2)[S+]([O-])Cc2cccs2)cc1 (stereo unspecified) | – | – | 2 | – | 118 | 152 | – |
